Measurements published in ChEMBL document CHEMBL1128743, “Synthesis of tight binding inhibitors and their action on the proprotein-processing enzyme furin” (J Med Chem, 1995).

Experiments:
[1] = biological target: Furin (Homo sapiens, UniProt P09958); assay: Inhibitory activity against furin
[2] = biological target: Serine protease 1 (Homo sapiens, UniProt P07477); assay: Inhibitory activity against trypsin
Procedure, shortened: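 Trypsin was tested in the furin buffer: 100 mM HEPES pH 7.5, 0.5% Triton X-100, 1 mM CaCl2, 1 mM 2-mercaptoethanol.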

[3] = biological target: Subtilisin Carlsberg (Bacillus licheniformis) (UniProt P00780); assay: Inhibitory activity against subtilism Carlsberg; No inhibition
Chain of Subtilisin Carlsberg (Bacillus licheniformis) (P00780 whole entry, looked up): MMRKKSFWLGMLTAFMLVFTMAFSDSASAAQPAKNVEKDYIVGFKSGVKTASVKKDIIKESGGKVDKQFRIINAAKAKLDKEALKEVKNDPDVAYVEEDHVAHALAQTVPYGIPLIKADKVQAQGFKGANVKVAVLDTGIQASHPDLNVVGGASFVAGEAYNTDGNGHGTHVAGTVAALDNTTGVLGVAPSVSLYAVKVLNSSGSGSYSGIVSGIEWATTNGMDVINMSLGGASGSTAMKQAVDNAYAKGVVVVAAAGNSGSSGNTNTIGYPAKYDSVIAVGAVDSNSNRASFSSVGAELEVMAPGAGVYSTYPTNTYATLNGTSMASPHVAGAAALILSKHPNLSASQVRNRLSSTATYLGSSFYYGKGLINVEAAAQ

Chain of Furin (P09958 whole entry): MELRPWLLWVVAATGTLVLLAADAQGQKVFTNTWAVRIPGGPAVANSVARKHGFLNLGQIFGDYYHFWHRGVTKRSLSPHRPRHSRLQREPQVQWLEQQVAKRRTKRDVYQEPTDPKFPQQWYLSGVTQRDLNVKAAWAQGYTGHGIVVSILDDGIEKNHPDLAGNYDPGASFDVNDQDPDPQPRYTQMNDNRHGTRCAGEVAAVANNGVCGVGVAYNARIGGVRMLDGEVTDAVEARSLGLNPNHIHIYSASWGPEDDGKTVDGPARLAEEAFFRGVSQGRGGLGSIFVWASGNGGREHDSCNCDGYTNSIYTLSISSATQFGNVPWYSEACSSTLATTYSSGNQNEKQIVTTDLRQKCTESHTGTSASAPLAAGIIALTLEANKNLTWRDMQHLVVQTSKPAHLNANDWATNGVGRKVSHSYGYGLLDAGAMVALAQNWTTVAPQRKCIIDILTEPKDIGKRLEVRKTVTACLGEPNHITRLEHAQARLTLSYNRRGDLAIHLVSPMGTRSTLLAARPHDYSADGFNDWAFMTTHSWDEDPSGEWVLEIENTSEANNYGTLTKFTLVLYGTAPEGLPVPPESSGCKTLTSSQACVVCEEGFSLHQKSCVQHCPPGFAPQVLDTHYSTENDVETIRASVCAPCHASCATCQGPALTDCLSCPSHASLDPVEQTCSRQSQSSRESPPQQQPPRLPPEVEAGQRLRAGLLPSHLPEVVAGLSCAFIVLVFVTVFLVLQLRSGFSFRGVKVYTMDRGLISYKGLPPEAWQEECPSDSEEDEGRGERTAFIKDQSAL
Chain of Serine protease 1 (P07477 whole entry): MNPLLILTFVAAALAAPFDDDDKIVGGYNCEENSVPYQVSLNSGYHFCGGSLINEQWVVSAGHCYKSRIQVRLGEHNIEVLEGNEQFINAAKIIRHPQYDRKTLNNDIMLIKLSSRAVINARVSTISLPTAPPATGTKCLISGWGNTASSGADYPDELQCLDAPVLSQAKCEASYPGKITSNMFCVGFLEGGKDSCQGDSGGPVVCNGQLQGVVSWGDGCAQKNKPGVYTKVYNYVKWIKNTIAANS

Ki [1] [nM] | Ki [2] [nM] | Ki [3] | SMILES
350 |  |  | COC(=O)[C@@H](CC(C)C)NC(=O)CNC(=O)[C@H](NC(=O)CCC(=O)[C@H](CCCN=C(N)N)NC(=O)[C@H](CCCCN)NC(=O)[C@@H](NC(=O)[C@H](CCCN=C(N)N)NC(C)=O)C(C)C)C(C)C
 | 1900 |  | CCCCCCCCCCN[C@@H](CCCNC(=N)N)C(=O)N[C@H](C(=O)N[C@@H](CCCCN)C(=O)N[C@@H](CCCNC(=N)N)C(=O)CN[C@@H](C)C(=O)N[C@H](C(=O)NCC(=O)OC)C(C)C)C(C)C
330 | 20900 | Not Active | CCCCCCCCCCN[C@@H](CCCN=C(N)N)C(=O)N[C@H](C(=O)N[C@@H](CCCCN)C(=O)N[C@@H](CCCN=C(N)N)C(=O)CCC(=O)N[C@@H](C(=O)NCC(=O)N[C@H](CC(C)C)C(=O)OC)C(C)C)C(C)C
240 |  |  | CCCCCCCCCCN[C@@H](CCCN=C(N)N)C(=O)N[C@H](C(=O)N[C@@H](CCCCN)C(=O)N[C@@H](CCCN=C(N)N)C(=O)CCC(=O)OC)C(C)C
3.4 |  |  | CCCCCCCCCCN[C@@H](CCCN=C(N)N)C(=O)N[C@H](C(=O)N[C@@H](CCCCN)C(=O)N[C@@H](CCCN=C(N)N)C(=O)CN[C@@H](C)C(=O)N[C@H](C(=O)NCC(N)=O)C(C)C)C(C)C
26 |  |  | CCCCCCCCCCN[C@@H](CCCN=C(N)N)C(=O)N[C@H](C(=O)N[C@@H](CCCCN)C(=O)N[C@H](CCCN=C(N)N)C(=O)CN[C@@H](C)C(=O)N[C@H](C(=O)NCC(N)=O)C(C)C)C(C)C
